# Data published in ChEMBL document CHEMBL1146380, “Synthesis, antimicrobial activity, and QSAR studies of furan-3-carboxamides” (2007).
# Calls of active or inactive are those of the source. The rule behind the calls is not given here.
# What was measured:
# [1] = tested on: Sporothrix schenckii; assay: Antimicrobial activity against Sporothrix schenckii ATCC 1146 by broth microdilution method; type: functional
# [2] = tested on: Fusarium solani; assay: Antimicrobial activity against Fusarium solani isolate by broth microdilution method; type: functional
# [3] = tested on: Aspergillus flavus; assay: Antimicrobial activity against Aspergillus flavus isolate by broth microdilution method; type: functional
# [4] = tested on: Escherichia coli; assay: Antimicrobial activity against Escherichia coli ATCC 25922 by broth microdilution method; type: functional
# Summary of the method: (§1)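 Bacteria grown overnight on Mueller–Hinton agar. Colonies were suspended in saline to McFarland turbidity (about 10^8 cfu/mL), diluted 1:100 in saline, then 1:20 in Mueller–Hinton broth, giving 5 · 10^4 cfu/mL per well. DMSO-dissolved compound was tested in twofold dilutions from 320 to 1.25 at 35 °C for 24 h. MIC was the lowest concentration with no visible turbidity (M7-A4). Bactericidal concentration was read by subculturing clear wells on Mueller–Hinton agar.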
# [5] = tested on: Nakaseomyces glabratus; assay: Antimicrobial activity against Candida glabrata […] by broth microdilution method; type: functional
# Summary of the method: (§2)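 Yeasts grown on potato dextrose agar. Inoculum was standardized by McFarland turbidity as for bacteria, into RPMI 1640 broth (M27-A2). DMSO-dissolved compound was tested in twofold dilutions from 320 to 1.25 at 35 °C for 24 h, in duplicate. MIC was the lowest concentration completely inhibiting visible growth. Fungicidal concentration was read by subculturing 20 µL from clear wells on Sabouraud dextrose agar at 35 °C.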
# [6] = tested on: Scedosporium boydii; assay: Antimicrobial activity against Pseudallescheria boydii isolate by broth microdilution method; type: functional
# [7] = tested on: Saccharomyces cerevisiae; assay: Antimicrobial activity against Saccharomyces cerevisiae ATCC 2601 by broth microdilution method; type: functional
# Summary of the method: (§3)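 Organism grown on potato dextrose agar, with turbidity-standardized inoculum in RPMI 1640 broth (M27-A2). DMSO-dissolved compound was tested in twofold dilutions from 320 to 1.25 at 35 °C, incubated up to 72 h, in duplicate. MIC was the lowest concentration with no visible growth. Cidal concentration was read by subculturing 20 µL from clear wells on Sabouraud dextrose agar, incubated for the same period.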
# [8] = tested on: Pseudomonas aeruginosa; assay: Antimicrobial activity against Pseudomonas aeruginosa ATCC 27853 by broth microdilution method; type: functional; summary of the method: as §1
# [9] = tested on: Klebsiella pneumoniae; assay: Antimicrobial activity against Klebsiella pneumoniae ATCC 1003 by broth microdilution method; type: functional; conditions: for MBC: read-out: MFC; summary of the method: as §1
# [10] = tested on: Aspergillus terreus; assay: Antimicrobial activity against Aspergillus terreus isolate by broth microdilution method; type: functional
# [11] = tested on: Aspergillus niger; assay: Antimicrobial activity against Aspergillus niger isolate by broth microdilution method; type: functional
# [12] = tested on: Staphylococcus aureus; assay: Antimicrobial activity against Staphylococcus aureus ATCC 25923 by broth microdilution method; type: functional; conditions: for MBC: read-out: MFC; summary of the method: as §1
# [13] = tested on: Prototheca zopfii; assay: Antimicrobial activity against Prototheca zopfii by broth microdilution method; type: functional; summary of the method: as §3
# [14] = tested on: Rhizopus arrhizus; assay: Antimicrobial activity against Rhizopus oryzae isolate by broth microdilution method; type: functional
# [15] = (§4) Antimicrobial activity against Salmonella setubal ATCC 19196 by broth microdilution method; type: functional, Salmonella enterica subsp. enterica serovar Setubal; conditions: Salmonella enterica; summary of the method: as §1
# [16] = tested on: Salmonella enterica subsp. enterica serovar Setubal; assay: as §4; type: functional; summary of the method: as §1
# [17] = tested on: Candida dubliniensis; assay: Antimicrobial activity against Candida dubliniensis CBS 7987 by broth microdilution method; type: functional; summary of the method: as §2
# [18] = tested on: Cryptococcus deneoformans; assay: Antimicrobial activity against Cryptococcus neoformans var.neoformans serotype D ATCC 28952 by broth microdilution method; type: functional; summary of the method: as §3
# [19] = tested on: Aspergillus fumigatus; assay: Antimicrobial activity against Aspergillus fumigatus isolate by broth microdilution method; type: functional
# [20] = tested on: Candida albicans; assay: Antimicrobial activity against Candida albicans ATCC 44373 by broth microdilution method; type: functional; summary of the method: as §2
smiles,measurement,setting,value
O=C(NCCC1CCN(Cc2ccccc2)CC1)c1ccoc1,Activity,[1],inactive
same,MIC,[1],20 µg/mL
same,Activity,[2],inactive
same,MIC,[2],320 µg/mL
same,Activity,[3],inactive
same,MIC,[3],320 µg/mL
same,MBC,[4],320 µg/mL
same,MIC,[4],160 µg/mL
same,MFC,[5],320 µg/mL
same,MIC,[5],320 µg/mL
same,MFC,[6],80 µg/mL
same,MIC,[6],40 µg/mL
same,MFC,[7],160 µg/mL
same,MIC,[7],80 µg/mL
same,Activity,[8],inactive
same,MIC,[8],20 µg/mL
same,MIC,[9],160 µg/mL
same,MBC,[9],320 µg/mL
same,Activity,[10],inactive
same,MIC,[10],320 µg/mL
same,Activity,[11],inactive
same,MIC,[11],320 µg/mL
same,MIC,[12],40 µg/mL
same,MBC,[12],160 µg/mL
same,MFC,[13],320 µg/mL
same,MIC,[13],320 µg/mL
same,Activity,[14],inactive
same,MIC,[14],320 µg/mL
same,MIC,[15],320 µg/mL
same,Activity,[16],inactive
same,MFC,[17],160 µg/mL
same,MIC,[17],160 µg/mL
same,Activity,[18],inactive
same,MIC,[18],320 µg/mL
same,Activity,[19],inactive
same,MIC,[19],320 µg/mL
same,MFC,[20],320 µg/mL
same,MIC,[20],160 µg/mL
CN(C)C(=O)c1ccoc1,MFC,[1],320 µg/mL
same,MIC,[1],160 µg/mL
same,Activity,[2],inactive
same,Activity,[3],inactive
same,Activity,[4],inactive
same,Activity,[5],inactive
same,MFC,[6],320 µg/mL
same,MIC,[6],160 µg/mL
same,MIC,[7],inactive
same,Activity,[8],inactive
same,MIC,[8],320 µg/mL
same,Activity,[9],inactive
same,MIC,[9],320 µg/mL
same,Activity,[10],inactive
same,Activity,[11],inactive
same,MIC,[11],320 µg/mL
same,Activity,[12],inactive
same,MIC,[12],320 µg/mL
same,Activity,[13],inactive
same,MIC,[13],320 µg/mL
same,MFC,[14],320 µg/mL
same,MIC,[14],320 µg/mL
same,MIC,[15],320 µg/mL
same,Activity,[16],inactive
same,Activity,[17],inactive
same,Activity,[18],inactive
same,MIC,[18],320 µg/mL
same,Activity,[19],inactive
same,Activity,[20],inactive
NS(=O)(=O)c1ccc(NC(=O)c2ccoc2)cc1,Activity,[1],inactive
same,Activity,[2],inactive
same,MFC,[3],320 µg/mL
same,MIC,[3],320 µg/mL
same,Activity,[4],inactive
same,Activity,[5],inactive
same,Activity,[6],inactive
same,Activity,[7],inactive
same,Activity,[8],inactive
same,MIC,[9],20 µg/mL
same,MBC,[9],320 µg/mL
same,Activity,[10],inactive
same,MFC,[11],320 µg/mL
same,MIC,[11],320 µg/mL
same,Activity,[12],inactive
same,Activity,[13],inactive
same,Activity,[14],inactive
same,MIC,[15],160 µg/mL
same,Activity,[16],inactive
same,Activity,[17],inactive
same,Activity,[18],inactive
same,Activity,[19],inactive
same,Activity,[20],inactive
O=C(NCc1ccncc1)c1ccoc1,MFC,[1],320 µg/mL
same,MIC,[1],320 µg/mL
same,Activity,[2],inactive
same,MIC,[2],320 µg/mL
same,Activity,[3],inactive
same,Activity,[4],inactive
same,MIC,[4],320 µg/mL
same,Activity,[5],inactive
same,MFC,[6],320 µg/mL
same,MIC,[6],320 µg/mL
same,Activity,[7],inactive
same,Activity,[8],inactive
same,MIC,[8],320 µg/mL
same,Activity,[9],inactive
same,MIC,[9],320 µg/mL
same,MFC,[10],320 µg/mL
same,MIC,[10],320 µg/mL
same,MFC,[11],320 µg/mL
same,MIC,[11],320 µg/mL
same,MIC,[12],80 µg/mL
same,MBC,[12],320 µg/mL
same,MFC,[13],160 µg/mL
same,MIC,[13],160 µg/mL
same,MFC,[14],320 µg/mL
same,MIC,[14],320 µg/mL
same,MIC,[15],320 µg/mL
same,Activity,[16],inactive
same,MFC,[17],320 µg/mL
same,MIC,[17],320 µg/mL
same,MFC,[18],320 µg/mL
same,MIC,[18],320 µg/mL
same,Activity,[19],inactive
same,MIC,[19],320 µg/mL
same,Activity,[20],inactive
N=C(NC(=O)c1ccoc1)c1ccccc1,MFC,[1],320 µg/mL
same,MIC,[1],320 µg/mL
same,Activity,[2],inactive
same,MIC,[2],320 µg/mL
same,Activity,[3],inactive
same,Activity,[4],inactive
same,MIC,[4],320 µg/mL
same,Activity,[5],inactive
same,MFC,[6],160 µg/mL
same,MIC,[6],160 µg/mL
same,Activity,[7],inactive
same,Activity,[8],inactive
same,MIC,[8],320 µg/mL
same,Activity,[9],inactive
same,MIC,[9],320 µg/mL
same,MFC,[10],320 µg/mL
same,MIC,[10],320 µg/mL
same,Activity,[11],inactive
same,MIC,[11],320 µg/mL
same,Activity,[12],inactive
same,MIC,[12],320 µg/mL
same,MFC,[13],320 µg/mL
same,MIC,[13],160 µg/mL
same,MFC,[14],320 µg/mL
same,MIC,[14],320 µg/mL
same,MIC,[15],320 µg/mL
same,Activity,[16],inactive
same,Activity,[17],inactive
same,MFC,[18],320 µg/mL
same,MIC,[18],160 µg/mL
same,MFC,[19],320 µg/mL
same,MIC,[19],320 µg/mL
same,Activity,[20],inactive
O=C(NCc1ccccn1)c1ccoc1,Activity,[1],inactive
same,MIC,[1],320 µg/mL
same,Activity,[2],inactive
same,MIC,[2],320 µg/mL
same,MFC,[3],320 µg/mL
same,MIC,[3],320 µg/mL
same,Activity,[4],inactive
same,MIC,[4],320 µg/mL
same,Activity,[5],inactive
same,MFC,[6],320 µg/mL
same,MIC,[6],320 µg/mL
same,Activity,[7],inactive
same,Activity,[8],inactive
same,MIC,[8],320 µg/mL
same,Activity,[9],inactive
same,MIC,[9],320 µg/mL
same,Activity,[10],inactive
same,MIC,[10],320 µg/mL
same,Activity,[11],inactive
same,Activity,[12],inactive
same,MIC,[12],320 µg/mL
same,Activity,[13],inactive
same,MIC,[13],320 µg/mL
same,Activity,[14],inactive
same,MIC,[14],320 µg/mL
same,MIC,[15],320 µg/mL
same,Activity,[16],inactive
same,Activity,[17],inactive
same,Activity,[18],inactive
same,MIC,[18],320 µg/mL
same,Activity,[19],inactive
same,Activity,[20],inactive
